# Experimental data as given in ChEMBL document CHEMBL3425463, “The quassinoid isobrucein B reduces inflammatory hyperalgesia and cytokine production by post-transcriptional modulation” (J Nat Prod, 2015).
# Activity calls are given as the source filed them. The rule behind the calls is not given here.
# Experiments:
# Mus musculus [1] = assay: Inhibition of protein synthesis in carrageenan-induced mechanical inflammatory hyperalgesia male C57BL/6 mouse model assessed as inhibition of IL-1beta production in inflamed tissue at 20 mg/kg, sc […] challenge and measured after 3 hrs by ELISA; assay type: functional, organism-based; design: dose 20 mg/kg
# RAW264.7 [2] = assay: Inhibition of luminescence emission in mouse RAW264.7 cells transfected with luciferase plasmid containing universal promoter PKG at 70 uM after 6 hrs by luciferase reporter gene assay; assay type: functional, cell-based
# How it was run: (§1)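 RAW 264.7 cells (5 × 10^5/well) in RPMI-1640 with 2% FBS, transfected with a PGK-promoter luciferase plasmid (1 μg/well) for 6 h at 37 °C, 5% CO2. Then treated 6 h with drug, dexamethasone 1 mM, pyrrolidine dithiocarbamate 500 μM or cycloheximide 70 μM. Cells lysed in Tris/NaCl/Tween buffer, pH 7.5, and luminescence read.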
# Mus musculus [3] = assay: Inhibition of protein synthesis in carrageenan-induced mechanical inflammatory hyperalgesia male C57BL/6 mouse model assessed as inhibition of TNF production in inflamed tissue at 20 mg/kg, sc […] challenge and measured after 3 hrs by ELISA; assay type: functional, organism-based; design: dose 20 mg/kg
# RAW264.7 [4] = assay: Antiinflammatory activity against mouse RAW264.7 cells assessed as reduction of LPS-induced TNF mRNA expression cells at 1 mM treated 30 mins before LPS challenge measured after 3 hrs by qRT-PCR analysis; assay type: functional, cell-based
# How it was run: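 RAW 264.7 macrophages (1.5 × 10^6 cells/well) in supplemented RPMI-1640 were pretreated with vehicle, test compound or dexamethasone (1 mM) before LPS stimulation. Cells were lysed in TRIzol, and TNF mRNA was measured by quantitative real-time PCR with GAPDH primers. Stock in DMSO diluted in RPMI-1640, final DMSO ≤0.5%.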
# RAW264.7 [5] = assay: Inhibition of luminescence emission in mouse RAW264.7 cells transfected with luciferase plasmid containing universal promoter PKG at 1 mM after 6 hrs by luciferase reporter gene assay; assay type: functional, cell-based
# How it was run: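 RAW 264.7 cells (5 × 10^5/well) in RPMI-1640 with 2% FBS were transfected with pmirGLO dual-luciferase plasmid (1 μg/well, PGK universal promoter) by FuGene 6 for 6 h at 37 °C, 5% CO2. Compound was added ([…] as printed) and incubated 6 h. Cells were lysed in TNT buffer, and luciferin luminescence was read. Controls: dexamethasone, PDTC, cycloheximide.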
# RAW264.7 [6] = assay: Inhibition of luminescence emission in mouse RAW264.7 cells transfected with luciferase plasmid containing universal promoter PKG at 500 uM after 6 hrs by luciferase reporter gene assay; assay type: functional, cell-based; how it was run: as §1
# Mus musculus [7] = assay: Antiinflammatory activity in carrageenan-induced mechanical inflammatory hyperalgesia male C57BL/6 mouse model assessed as inhibition of IL-1beta production in inflamed tissue at 5 mg/kg, […] and measured after 3 hrs; assay type: functional, organism-based; design: dose 5 mg/kg
# RAW264.7 [8] = assay: Inhibition of LPS-induced NF-kappaB p65 translocation into nucleus in mouse RAW264.7 cells at 10 uM treated 30 mins before LPS challenge by Western blot analysis; assay type: cell-based
# How it was run: (§2)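 RAW 264.7 cells treated before LPS. Cytoplasmic and nuclear fractions made by hypotonic/high-salt (420 mM NaCl) lysis; Bradford protein assay; 12% SDS-PAGE. Blots: IκB-α (1:1000) on cytoplasmic and p65 (1:300) on nuclear extracts, ECL detection. Nucleophosmin and actin as fraction markers; bands normalized to medium control.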
# RAW264.7 [9] = assay: Antiinflammatory activity against mouse RAW264.7 cells assessed as reduction of LPS-induced KC/CXCL1 production compound pretreated 30 mins of LPS challenge measured after 4 hrs by ELISA; assay type: functional, cell-based
# Mus musculus [10] = assay: Antiinflammatory activity in carrageenan-induced mechanical inflammatory hyperalgesia male C57BL/6 mouse model assessed as inhibition of KC/CXCL1 production in inflamed tissue at 5 mg/kg, […] and measured after 3 hrs; assay type: functional, organism-based; design: dose 5 mg/kg
# Mus musculus [11] = assay: Antiinflammatory activity in carrageenan-induced mechanical inflammatory hyperalgesia male C57BL/6 mouse model assessed as inhibition of TNF level production in inflamed tissue at 5 mg/kg, […] and measured after 3 hrs; assay type: functional, organism-based; design: dose 5 mg/kg
# RAW264.7 [12] = assay: Inhibition of LPS-induced NF-kappaB activation in mouse RAW264.7 cells assessed as reduction luminescence emission at 0.001 to 10 uM pretreated 30 mins before LPS challenge measured after 4 hrs by luciferase reporter gene assay; assay type: cell-based
# How it was run: (§3)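 RAW 264.7 NF-κB-luciferase reporter cells pretreated 30 min (0.001−10 μM) before stimulus: LPS 1 μg/mL, PGN 10 μg/mL, TNF 10 ng/mL or PMA 1 μg/mL. Cells lysed at 4 h; luciferin added, luminescence read. Expressed relative to stimulus alone set at 100%. Dexamethasone 1 mM control. n = 4–5.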
# RAW264.7 [13] = assay: Inhibition of luminescence emission in mouse RAW264.7 cells transfected with luciferase plasmid containing universal promoter PKG at 0.1 to 10 uM after 6 hrs by luciferase reporter gene assay; assay type: functional, cell-based; how it was run: as §1
# RAW264.7 [14] = assay: Inhibition of NF-kappaB-mediated IkappaBalpha degradation in LPS-induced mouse RAW264.7 cells at 10 uM treated 30 mins before LPS challenge by Western blot analysis; assay type: cell-based; how it was run: as §2
# RAW264.7 [15] = assay: Antiinflammatory activity against mouse RAW264.7 cells assessed as reduction of LPS-induced IL-1beta production compound pretreated 30 mins of LPS challenge measured after 4 hrs by ELISA; assay type: functional, cell-based
# [16] = test system: peritoneal macrophages (Mus musculus); assay: Cytotoxicity against mouse peritoneal macrophages assessed as cell viability at 0.001 to 10 uM pretreated 30 mins by MTT assay in presence of LPS
# Mus musculus [17] = assay: Antihyperalgesic activity in sc dosed male C57BL/6 mouse assessed as reduction in carrageenan-induced mechanical inflammatory hyperalgesia […] and measured after 3 hrs; assay type: functional, organism-based
# Mus musculus [18] = assay: Antihyperalgesic activity in male C57BL/6 mouse assessed as reduction in carrageenan-induced mechanical inflammatory hyperalgesia at 5 mg/kg, […] and measured after 3 hrs; assay type: functional, organism-based; design: dose 5 mg/kg
# RAW264.7 [19] = assay: Antiinflammatory activity against mouse RAW264.7 cells assessed as reduction of LPS-induced TNF production compound pretreated 30 mins of LPS challenge measured after 4 hrs by ELISA; assay type: functional, cell-based
# RAW264.7 [20] = assay: Inhibition of PMA-induced NF-kappaB activation in mouse RAW264.7 cells assessed as reduction luminescence emission at 0.001 to 10 uM pretreated 30 mins before LPS challenge measured after 4 hrs by luciferase reporter gene assay; assay type: cell-based; how it was run: as §3
# RAW264.7 [21] = assay: Antiinflammatory activity against mouse RAW264.7 cells assessed as reduction of LPS-induced TNF mRNA expression cells at 10 uM treated 30 mins before LPS challenge measured after 3 hrs by qRT-PCR analysis; assay type: functional, cell-based
# RAW264.7 [22] = assay: Inhibition of TNF-induced NF-kappaB activation in mouse RAW264.7 cells assessed as reduction luminescence emission at 0.001 to 10 uM pretreated 30 mins before LPS challenge measured after 4 hrs by luciferase reporter gene assay; assay type: cell-based; how it was run: as §3
# RAW264.7 [23] = assay: Inhibition of PGN-induced NF-kappaB activation in mouse RAW264.7 cells assessed as reduction luminescence emission at 0.001 to 10 uM pretreated 30 mins before LPS challenge measured after 4 hrs by luciferase reporter gene assay; assay type: cell-based; how it was run: as §3
compound,measurement,setting,value
C[C@@H]1C[C@@H]([C@H](O)CC2CC(=O)NC(=O)C2)C(=O)[C@@H](C)C1,inhibition,Mus musculus [1],Active
same,inhibition,RAW264.7 [2],Active
same,inhibition,Mus musculus [3],inactive
C[C@@H]1C[C@H]2[C@@H]3CCC4=CC(=O)C=C[C@]4(C)[C@@]3(F)[C@@H](O)C[C@]2(C)[C@@]1(O)C(=O)CO,inhibition,RAW264.7 [4],Active
same,inhibition,RAW264.7 [5],inactive
S=C(S)N1CCCC1,inhibition,RAW264.7 [6],inactive
COC(=O)[C@@]12OC[C@]34[C@H]([C@@H](O)[C@@H]1O)[C@@]1(C)[C@H](O)C(=O)C=C(C)[C@@H]1C[C@H]3OC(=O)[C@H](OC(C)=O)[C@@H]24 [ISOBRUCEIN B],inhibition,Mus musculus [7],Active
same,Activity,RAW264.7 [8],inactive
same,inhibition,RAW264.7 [9],Active
same,inhibition,Mus musculus [10],Active
same,inhibition,Mus musculus [11],inactive
same,inhibition,RAW264.7 [12],Dose-dependent effect
same,inhibition,RAW264.7 [13],Active
same,Activity,RAW264.7 [14],inactive
same,inhibition,RAW264.7 [15],Active
same,Activity,[16],Non-toxic
same,Activity,Mus musculus [17],Dose-dependent effect
same,inhibition,Mus musculus [18],Active
same,inhibition,RAW264.7 [19],Active
same,inhibition,RAW264.7 [20],Dose-dependent effect
same,inhibition,RAW264.7 [21],inactive
same,inhibition,RAW264.7 [22],Dose-dependent effect
same,inhibition,RAW264.7 [23],Dose-dependent effect
